Assay results as given in ChEMBL document CHEMBL1255341, “Effect of ketoconazole on the pharmacokinetics of maribavir in healthy adults” (Antimicrob Agents Chemother, 2008).

Key:
[1] = AUC (0 to infinity) in human at 400 mg, po administered with 400 mg ketoconazole after 7 days; format: ADME, organism-based; parameters: dose 400 mg, time infinity, route oral; details: plasma
Outline: (§1)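 Healthy adults (n = 20) in a two-sequence crossover with a 1-week washout. Single oral 400 mg dose after overnight fast, 4 h post-dose fast; ketoconazole 400 mg oral given 1 h before in the combination period. Plasma sampled predose and 0.5–24 h; validated LC-MS/MS after solid-phase extraction (5–1,000 ng/ml). AUC0-t by log-linear trapezoidal method; AUC0-∞ = AUC0-t + Clast/λz.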

Homo sapiens [2] = assay: Toxicity in human assessed as adverse event at 400 mg, po administered with 400 mg ketoconazole after 7 days; format: organism-based; details: in vivo, 168 h
Outline: (§2)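 Healthy volunteers (20 enrolled) given single oral 400 mg doses, with or without oral ketoconazole 400 mg 1 h before, in crossover with a 1-week washout. The investigator recorded all adverse events, grading severity and drug relatedness. Clinical labs ran the day before and after dosing, ECGs predose and at 2 and 4 h, and liver tests at the day-15 follow-up.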

[3] = Volume of distribution with respect to oral bioavailability in human at 400 mg, po administered with 400 mg ketoconazole after 7 days; format: ADME, organism-based; details: in vivo, read-out: Vss/F
Outline: (§3)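 Crossover in healthy adults: single fasted oral 400 mg dose, alone or 1 h after oral ketoconazole 400 mg, with a 1-week washout. Plasma drawn predose through 24 h and assayed by LC-MS/MS. λz from log-linear terminal-phase regression; t1/2 = 0.693/λz; CL/F = dose/AUC0-∞; Vz/F = dose/(λz × AUC0-∞). Nominal times used.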

Homo sapiens [4] = assay: Apparent oral clearance in human assessed as VP 44469 at 400 mg, po administered with 400 mg ketoconazole after 7 days; format: ADME, organism-based; details: in vivo, 168 h; outline: as §3
Homo sapiens [5] = assay: Drug excretion in human at 400 mg, po after 24 hrs; format: ADME, organism-based; details: in vivo
Outline: (§4)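 24-h urine collected from the first void after the oral 400 mg dose, given alone or 1 h after ketoconazole 400 mg, in a crossover of healthy adults. Amount excreted (Ae) measured by LC-MS/MS after solid-phase extraction. Renal clearance = Ae/AUC0-24 from plasma sampled over 24 h.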

Homo sapiens [6] = assay: Toxicity in human assessed as dysgeusia at 400 mg, po after 24 hrs; format: organism-based; details: in vivo; outline: as §2
[7] = Tmax in human plasma at 400 mg, po after 24 hrs; format: ADME, organism-based
Outline: (§5)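 Fasted healthy adults got a single oral 400 mg dose, alone or 1 h after ketoconazole 400 mg orally, in crossover periods separated by 1 week. Blood taken predose and at 0.5, 1, 1.5, 2, 3, 4, 6, 8, 12, 16, 24 h; analytes measured by validated LC-MS/MS. Cmax and tmax read from the profiles; tmax ranks compared by ANOVA.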

Homo sapiens [8] = assay: Toxicity in human assessed as dysgeusia at 400 mg, po administered with 400 mg ketoconazole after 7 days; format: organism-based; details: in vivo, 168 h; outline: as §2
[9] = Terminal elimination half-life in human at 400 mg, po administered with 400 mg ketoconazole after 7 days; format: ADME, organism-based; details: in vivo; outline: as §3
Homo sapiens [10] = assay: Terminal elimination half-life in human assessed as VP 44469 at 400 mg, po after 24 hrs; format: ADME, organism-based; details: in vivo; outline: as §3
Homo sapiens [11] = assay: Cmax in human plasma assessed as VP 44469 at 400 mg, po administered with 400 mg ketoconazole after 7 days; format: ADME, organism-based; parameters: dose 400 mg, route oral; details: in vivo, 168 h; outline: as §5
[12] = Volume of distribution with respect to oral bioavailability in human at 400 mg, po after 24 hrs; format: ADME, organism-based; details: in vivo, read-out: Vss/F; outline: as §3
Homo sapiens [13] = assay: Toxicity in human assessed as adverse event at 400 mg, po after 24 hrs; format: organism-based; details: in vivo; outline: as §2
Homo sapiens [14] = assay: Apparent oral clearance in human assessed as VP 44469 at 400 mg, po after 24 hrs; format: ADME, organism-based; details: in vivo; outline: as §3
Homo sapiens [15] = assay: AUC (0 to t) in human assessed as VP 44469 at 400 mg, po administered with 400 mg ketoconazole after 7 days; format: ADME, organism-based, Plasma; details: in vivo, 168 h; outline: as §1
Homo sapiens [16] = assay: Drug excretion in human assessed as VP 44469 at 400 mg, po administered with 400 mg ketoconazole […]; format: ADME, organism-based; details: in vivo
[17] = Apparent oral clearance in human at 400 mg, po administered with 400 mg ketoconazole after 7 days; format: ADME, organism-based; details: in vivo; outline: as §3
[18] = AUC (0 to t) in human at 400 mg, po administered with 400 mg ketoconazole after 7 days; format: ADME, organism-based; details: plasma; outline: as §1
Homo sapiens [19] = assay: AUC (0 to infinity) in human assessed as VP 44469 at 400 mg, po after 24 hrs; format: ADME, organism-based, Plasma; parameters: dose 400 mg, time infinity, route oral; details: in vivo; outline: as §1
Homo sapiens [20] = assay: AUC (0 to t) in human assessed as VP 44469 at 400 mg, po after 24 hrs; format: ADME, organism-based, Plasma; parameters: dose 400 mg, time < 24 hr, route oral; details: in vivo; outline: as §1
Homo sapiens [21] = assay: Drug excretion in human assessed as VP 44469 at 400 mg, po after 24 hrs; format: ADME, organism-based; details: in vivo; outline: as §4
Homo sapiens [22] = assay: Renal clearance in human assessed as VP 44469 at 400 mg, po administered with 400 mg ketoconazole […]; format: ADME, organism-based, Kidney; details: in vivo
Homo sapiens [23] = assay: Tmax in human plasma assessed as VP 44469 at 400 mg, po after 24 hrs; format: ADME, organism-based; details: in vivo; outline: as §5
Homo sapiens [24] = assay: Volume of distribution with respect to oral bioavailability in human assessed as VP 44469 at 400 mg, po administered with 400 mg ketoconazole after 7 days; format: ADME, organism-based; details: in vivo, 168 h; outline: as §3
[25] = Apparent oral clearance in human at 400 mg, po after 24 hrs; format: ADME, organism-based; details: in vivo; outline: as §3
Homo sapiens [26] = assay: Drug excretion in human at 400 mg, po administered with 400 mg ketoconazole […]; format: ADME, organism-based; details: in vivo; outline: as §4
[27] = AUC (0 to infinity) in human at 400 mg, po after 24 hrs; format: ADME, organism-based; parameters: dose 400 mg, route oral, time infinity; details: plasma; outline: as §1
Homo sapiens [28] = assay: Toxicity in human assessed as headache at 400 mg, po administered with 400 mg ketoconazole after 7 days; format: organism-based; details: in vivo, 168 h; outline: as §2
Homo sapiens [29] = assay: AUC (0 to infinity) in human assessed as VP 44469 at 400 mg, po administered with 400 mg ketoconazole after 7 days; format: ADME, organism-based, Plasma; parameters: dose 400 mg, route oral, time infinity; details: in vivo, 168 h; outline: as §1
Homo sapiens [30] = assay: Cmax in human plasma assessed as VP 44469 at 400 mg, po after 24 hrs; format: ADME, organism-based; parameters: dose 400 mg, route oral; details: in vivo; outline: as §5
Homo sapiens [31] = assay: Tmax in human plasma assessed as VP 44469 at 400 mg, po administered with 400 mg ketoconazole after 7 days; format: ADME, organism-based; details: in vivo, 168 h; outline: as §5
[32] = Cmax in human plasma at 400 mg, po after 24 hrs; format: ADME, organism-based; parameters: dose 400 mg, route oral; outline: as §5
Homo sapiens [33] = assay: Terminal elimination half-life in human assessed as VP 44469 at 400 mg, po administered with 400 mg ketoconazole after 7 days; format: ADME, organism-based; details: in vivo, 168 h; outline: as §3
[34] = Tmax in human plasma at 400 mg, po administered with 400 mg ketoconazole after 7 days; format: ADME, organism-based; outline: as §5
Homo sapiens [35] = assay: Renal clearance in human assessed as VP 44469 at 400 mg, po after 24 hrs; format: ADME, organism-based, Kidney; details: in vivo; outline: as §4
[36] = AUC (0 to t) in human at 400 mg, po after 24 hrs; format: ADME, organism-based; parameters: time < 24 hr, dose 400 mg, route oral; details: plasma; outline: as §1
[37] = Cmax in human plasma at 400 mg, po administered with 400 mg ketoconazole after 7 days; format: ADME, organism-based; parameters: dose 400 mg, route oral; outline: as §5
Homo sapiens [38] = assay: Volume of distribution with respect to oral bioavailability in human assessed as VP 44469 at 400 mg, po after 24 hrs; format: ADME, organism-based; details: in vivo; outline: as §3
[39] = Renal clearance in human at 400 mg, po administered with 400 mg ketoconazole after 7 days; format: ADME, organism-based, Kidney; details: in vivo; outline: as §4
[40] = Terminal elimination half-life in human at 400 mg, po after 24 hrs; format: ADME, organism-based; details: in vivo; outline: as §3

AUC(0-inf) [1]: 194 µg·h/mL
Vd/F [3]: 21.6 L
CL/F (Homo sapiens [4]): 21.1 L/h
Activity (Homo sapiens [5]): 4.12 mg
Tmax [7]: 1.7 h
half-life [9]: 6.88 h
t1/2 (Homo sapiens [10]): 6.83 h
Cmax (Homo sapiens [11]): 1000 ng/mL
Vd/F [12]: 27.5 L
CL/F (Homo sapiens [14]): 23.8 L/h
AUC (Homo sapiens [15]): 14.7 µg·h/mL
Activity (Homo sapiens [16]): 95 mg
CL/F [17]: 38.7 mL/min
AUC(0-t) at 168 h [18]: 173 µg·h/mL
AUC (Homo sapiens [19]): 17.4 µg·h/mL
AUC (Homo sapiens [20]): 15.6 µg·h/mL
Activity (Homo sapiens [21]): 110 mg
CL_renal (Homo sapiens [22]): 6876 mL/h
Tmax (Homo sapiens [23]): 2.5 h
Vz/F (Homo sapiens [24]): 342 L
CL/F [25]: 59.3 mL/min
Activity (Homo sapiens [26]): 9.86 mg
AUC(0-inf) [27]: 126 µg·h/mL
AUC (Homo sapiens [29]): 20.5 µg·h/mL
Cmax (Homo sapiens [30]): 1600 ng/mL
Tmax (Homo sapiens [31]): 5.5 h
Cmax [32]: 19800 ng/mL
t1/2 (Homo sapiens [33]): 11.8 h
Tmax [34]: 1.9 h
CL_renal (Homo sapiens [35]): 7637 mL/h
AUC(0-t) at 24 h [36]: 119 µg·h/mL
Cmax [37]: 21800 ng/mL
Vss/F (Homo sapiens [38]): 235 L
CL renal at 168 h [39]: 0.953 mL/min
half-life [40]: 5.73 h
Structure (SMILES): CC(C)Nc1nc2cc(Cl)c(Cl)cc2n1[C@H]1O[C@@H](CO)[C@H](O)[C@@H]1O [MARIBAVIR]
Activity (Homo sapiens [2]): 45%
Activity (Homo sapiens [6]): 47%
Activity (Homo sapiens [8]): 35%
Activity (Homo sapiens [13]): 47%
Activity (Homo sapiens [28]): 10%
